Laboratory results as given in ChEMBL document CHEMBL1134672, “Design and synthesis of 4-substituted benzamides as potent, selective, and orally bioavailable I(Ks) blockers” (J Med Chem, 2001).

Tests used:
[1] = biological target: T1, Potassium voltage-gated channel subfamily KQT member 1 (Cavia porcellus, UniProt O70344); test: Molar concentration required to inhibit 50% of the activating delayed-rectifier K+ current in isolated guinea pig ventricular myocytes
T1 sequence (O70344 whole entry): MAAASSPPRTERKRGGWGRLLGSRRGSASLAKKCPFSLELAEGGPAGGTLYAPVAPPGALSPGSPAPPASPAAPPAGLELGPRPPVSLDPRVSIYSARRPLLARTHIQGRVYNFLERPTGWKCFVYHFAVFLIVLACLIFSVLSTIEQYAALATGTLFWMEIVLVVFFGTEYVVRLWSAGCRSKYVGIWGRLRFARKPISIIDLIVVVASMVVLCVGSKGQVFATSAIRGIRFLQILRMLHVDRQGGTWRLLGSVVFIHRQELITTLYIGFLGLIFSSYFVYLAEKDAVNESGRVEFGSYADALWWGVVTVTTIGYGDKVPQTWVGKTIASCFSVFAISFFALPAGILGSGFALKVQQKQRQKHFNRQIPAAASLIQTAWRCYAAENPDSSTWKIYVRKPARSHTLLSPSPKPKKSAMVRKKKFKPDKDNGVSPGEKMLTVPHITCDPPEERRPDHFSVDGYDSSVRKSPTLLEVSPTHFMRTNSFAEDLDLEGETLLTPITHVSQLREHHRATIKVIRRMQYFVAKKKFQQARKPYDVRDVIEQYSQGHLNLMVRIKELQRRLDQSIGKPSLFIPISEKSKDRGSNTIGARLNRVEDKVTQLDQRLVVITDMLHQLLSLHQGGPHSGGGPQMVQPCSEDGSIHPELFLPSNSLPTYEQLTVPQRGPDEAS
Procedure, shortened: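 Native IKs recorded by voltage clamp in isolated guinea pig ventricular myocytes, with ionic solutions and voltage protocol designed to isolate IKs from other currents.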

[2] = Bioavailability in rat; format: ADME, organism-based; settings: in vivo
Procedure, shortened: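 Rats were dosed orally and screened for plasma drug levels. Compounds reaching plasma concentrations of >75 nM were then tested individually for oral bioavailability by standard methods.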

[3] = Compound was evaluated for half life period when administered intravenously; format: ADME, organism-based; settings: in vivo, iv
Procedure, shortened: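 Half-life was determined in rats after intravenous administration.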

Row | Structure (SMILES) | IC50 [1] [nM] | bioavailability [2] [%] | half-life [3] [min]
1 | CCCCCCOc1ccc(C(=O)NCCN(CC)CC)cc1 | 3500 | – | –
2 | CCCCCCOc1ccc(C(=O)NC2CCCC2(C)C)cc1 (stereo unspecified) | > 30000 | – | –
3 | CCCCCCOc1ccc(C(=O)NCC2CCCC2(C)C)cc1 (single isomer, unassigned; form 1) | 710 | – | –
4 | CCCCCCOc1ccc(C(=O)NCC2CCCCC2(C)C)cc1 (stereo in doubt; 13(B)) | > 3000 | – | –
5 | CC(C)(C)CCNC(=O)c1ccc(-c2ccccc2)cc1 | 540 | – | –
6 | CCCCCCOc1ccc(C(=O)NCCC(C)(C)C)cc1 | 250 | – | –
7 | Cc1noc(-c2ccc(C(=O)NCC3CCCC3(C)C)cc2)n1 (stereo in doubt; 21(B)) | 580 | – | –
8 | CC(C)(C)CCNC(=O)c1ccc(-n2ccc3ccccc32)cc1 | 260 | – | –
9 | CCCCCCOc1ccc(C(=O)NCC2CCCCC2(C)C)cc1 (stereo in doubt; 13(A)) | 1400 | – | –
10 | CN1C(=O)[C@H](NC(=O)/C=C/c2ccc(Cl)cc2Cl)N=C(c2ccccc2)c2ccccc21 | 31 | – | –
11 | Cc1noc(-c2ccc(C(=O)NCC3CCCC3(C)C)cc2)n1 (stereo in doubt; 21(A)) | 220 | – | –
12 | CCCCCCOc1ccc(C(=O)N2CCC(C(C)(C)C)C2)cc1 (stereo unspecified) | > 3000 | – | –
13 | CCCCCCOc1ccc(C(=O)CCN2CCCCC2)cc1 | 4000 | – | –
14 | CCCCCCOc1ccc(C(=O)NC2CCC(C)(C)C2)cc1 (stereo unspecified) | 360 | – | –
15 | CCCCCCOc1ccc(C(=O)NCC2CCCC(C)(C)C2)cc1 (stereo unspecified) | 370 | – | –
16 | CCN(CC)C(=O)COc1ccc(C(C)(C)CC(C)(C)C)cc1 | 5000 | – | –

The remaining compounds from weak to strong by IC50 [1], led by results:

Row | IC50 [1] [nM] | bioavailability [2] [%] | half-life [3] [min] | Structure (SMILES)
17 | 160 | – | – | CCCCCCOc1ccc(C(=O)NCC2CCCC2(C)C)cc1 (single isomer, unassigned; form 2)
18 | 130 | – | – | CC(C)(C)CCNC(=O)c1ccc(-c2nc(-c3ccccc3)no2)cc1
19 | 40 | 23 | 192 | CC1(C)CCCC1CNC(=O)c1ccc(-c2noc(CCC(F)(F)F)n2)cc1 (single isomer, unassigned; form 2)
20 | 27 | – | – | CCCc1noc(-c2ccc(C(=O)NCC3CCCC3(C)C)cc2)n1 (single isomer, unassigned; form 1)
21 | 27 | – | – | CC1(C)CCCC1CNC(=O)c1ccc(-c2noc(CCC(F)(F)F)n2)cc1 (single isomer, unassigned; form 1)
22 | 23 | – | – | CC1(C)CCCC1CNC(=O)c1ccc(-c2nc(CC3CC3)no2)cc1 (single isomer, unassigned; form 1)
23 | 23 | – | – | CCCCc1noc(-c2ccc(C(=O)NCCC(C)(C)C)cc2)n1
24 | 18 | – | – | CC1(C)CCCC1CNC(=O)c1ccc(-c2nc(CC3CC3)no2)cc1 (single isomer, unassigned; form 2)
25 | 10 | – | – | CCCc1noc(-c2ccc(C(=O)NCC3CCCC3(C)C)cc2)n1 (single isomer, unassigned; form 2)
26 | 9 | – | – | CCCCc1noc(-c2ccc(C(=O)NC[C@@H]3CCCC3(C)C)cc2)n1
27 | 2 | < 1 | 252 | CCCCc1noc(-c2ccc(C(=O)NC[C@H]3CCCC3(C)C)cc2)n1
